{"source": "paper PMC4883117", "about": "(Fitoterapia, 2015)", "key": {"[1]": {"test_system": "Trypanosoma brucei brucei", "experiment": "In vitro antitrypanosomal Alamar Blue assay on T. brucei trypomastigote cultures", "type": "cell-based", "conditions": "for Antitrypanosomal activity IC50 / Antitrypanosomal activity IC90: T. b. brucei, 37 °C, mean ± S.D. of duplicate observations, tested range 0.4–10 μg/mL; for IC50 / IC90: Trypanosoma brucei; for IC50: read-out: Antitrypanosomal activity IC50; for IC90: read-out: Antitrypanosomal activity IC90", "outline": "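T. b. brucei trypomastigotes seeded at 2 × 10^6 cell/mL and exposed to test compound at three concentrations (40–1.6 or […]). Incubated 72 h at 37 °C, then parasite growth read by Alamar Blue. IC50 and IC90 were fitted from dose–response curves and given as mean ± S.D. of duplicate observations. Difluoromethylornithine served as positive control.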"}, "THP1 cells": {"test_system": "THP1 cells", "experiment": "Cytotoxicity against THP1 cell cultures", "type": "cell-based, human"}, "μ-opioid receptors": {"target": "μ-opioid receptors (Homo sapiens, UniProt P35372)", "sequence (P35372 whole entry)": "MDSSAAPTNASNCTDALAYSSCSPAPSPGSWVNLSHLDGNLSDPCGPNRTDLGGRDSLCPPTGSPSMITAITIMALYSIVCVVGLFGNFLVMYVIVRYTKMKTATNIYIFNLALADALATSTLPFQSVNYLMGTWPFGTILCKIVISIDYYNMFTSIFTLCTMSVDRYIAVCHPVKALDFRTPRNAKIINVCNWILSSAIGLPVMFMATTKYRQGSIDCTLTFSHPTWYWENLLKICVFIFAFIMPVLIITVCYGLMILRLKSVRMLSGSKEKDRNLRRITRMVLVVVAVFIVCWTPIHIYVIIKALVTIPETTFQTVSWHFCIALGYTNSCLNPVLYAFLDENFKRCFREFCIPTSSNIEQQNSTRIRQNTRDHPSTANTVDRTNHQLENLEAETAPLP", "experiment": "Opioid receptor radioligand binding assay", "conditions": "for Ki: read-out: μ-opioid receptor Ki; for IC50: read-out: μ-opioid receptor binding IC50"}, "[2]": {"experiment": "Cytotoxicity against THP1 cell cultures", "type": "cell-based, human", "conditions": "human, THP1 cells"}}, "note": "Values joined by “and” are separate entries in the source; they are usually repeats but may differ in a detail not shown here. Equal values may be shown once. Read-outs that look alike come from different tables or passages of the source."}
{"compound": "2α-Hydroxyheinsiagenin A 3-O-[β-D-glucopyranosyl-(1→2)]-[β-D-glucopyranosyl]-(1→4)]-β-D-glucopyranoside [Compound 4]", "values": [{"measurement": "Antitrypanosomal activity IC50", "setting": "[1]; 72 h", "result": 3.04, "unit": "mg/L"}, {"measurement": "Antitrypanosomal activity IC90", "setting": "[1]; 72 h", "result": 4.64, "unit": "mg/L"}, {"measurement": "THP1 cell toxicity IC50", "setting": "THP1 cells", "result": ">10", "unit": "mg/L"}]}
{"compound": "Heinsiagenin A 3-O-[α-L-rhamnopyranosyl-(1→2)-β-D-glucopyranosyl-(1→2)]-β-D-glucopyranoside [Compound 1]", "values": [{"measurement": "Antitrypanosomal activity IC50", "setting": "[1]; 72 h", "result": 9.13, "unit": "mg/L"}, {"measurement": "Antitrypanosomal activity IC90", "setting": "[1]; 72 h", "result": 11.05, "unit": "mg/L"}, {"measurement": "THP1 cell toxicity IC50", "setting": "THP1 cells", "result": ">10", "unit": "mg/L"}, {"measurement": "radio ligand displacement in μ-opioid receptor binding assay", "setting": "μ-opioid receptors", "result": 65.9, "unit": "%"}, {"measurement": "Ki", "setting": "μ-opioid receptors", "result": 9.94, "unit": "µM"}, {"measurement": "IC50", "setting": "μ-opioid receptors", "result": 19.9, "unit": "µM"}]}
{"compound": "Heinsiagenin A 3-O-[α-L-rhamnopyranosyl-(1→2)-β-D-glucopyranosyl-(1→2)]-[β-D-glucopyranosyl-(1→4)]-β-D-glucopyranoside [Compound 2]", "values": [{"measurement": "Antitrypanosomal activity IC50", "setting": "[1]; 72 h", "result": 3.08, "unit": "mg/L"}, {"measurement": "Antitrypanosomal activity IC90", "setting": "[1]; 72 h", "result": 4.27, "unit": "mg/L"}, {"measurement": "THP1 cell toxicity IC50", "setting": "THP1 cells", "result": ">10", "unit": "mg/L"}, {"measurement": "radio ligand displacement in μ-opioid receptor binding assay", "setting": "μ-opioid receptors", "result": 61.0, "unit": "%"}, {"measurement": "Ki", "setting": "μ-opioid receptors", "result": "0.872 µM and 0.87 µM"}, {"measurement": "IC50", "setting": "μ-opioid receptors", "result": 1.74, "unit": "µM"}]}
{"compound": "C/C(=C\\C=C\\[C@@H](C)[C@H]1CC[C@@]2(C)C3=C(CC[C@]12CO)[C@@]1(C)CC[C@H](O[C@@H]2O[C@H](CO)[C@@H](O[C@@H]4O[C@H](CO)[C@@H](O)[C@H](O)[C@H]4O)[C@H](O)[C@H]2O[C@@H]2O[C@H](CO)[C@@H](O)[C@H](O)[C@H]2O[C@@H]2O[C@@H](C)[C@H](O)[C@@H](O)[C@H]2O)C(C)(C)[C@@H]1CC3)C(=O)N[C@@H]1C(=O)O[C@H](C)[C@@H]1C", "note": "[Compound 5, N-(2S, 3R, 4R-3-methyl-4-pentanolid-2-yl)-18-hydroxylanosta-8 (9), 22E, 24E-trien-27-amide-3-O-[α-L-rhamnopyranosyl-(1→2)-O-β-D-glucopyranosyl-(1→2)]-[β-D-glucopyranosyl-(1→4)]-β-D-glucopyranoside]", "values": [{"measurement": "Antitrypanosomal activity IC50", "setting": "[1]; 72 h", "result": ">10", "unit": "mg/L"}, {"measurement": "Antitrypanosomal activity IC90", "setting": "[1]; 72 h", "result": ">10", "unit": "mg/L"}, {"measurement": "antitrypanosomal activity (in words)", "setting": "[1]; tested concentrations range 0.32–8.23 μM", "result": "no antitrypanosomal activity"}, {"measurement": "THP1 cell toxicity IC50", "setting": "THP1 cells", "result": ">10", "unit": "mg/L"}]}
{"compound": "NCCCC(N)(C(=O)O)C(F)F", "note": "(stereo not drawn) [DFMO, difluoromethylornithine, reference compound]", "values": [{"measurement": "IC50", "setting": "[1]; 72 h", "result": 2.38, "unit": "mg/L"}, {"measurement": "IC90", "setting": "[1]; 72 h", "result": 5.28, "unit": "mg/L"}, {"measurement": "IC50", "setting": "[1]", "result": 13.1, "unit": "µM"}, {"measurement": "IC90", "setting": "[1]", "result": 29, "unit": "µM"}, {"measurement": "IC50", "setting": "[2]", "result": "> 10", "unit": "mg/L"}]}
{"compound": "2α-Hydroxyheinsiagenin A 3-O-[α-L-rhamnopyranosyl-(1→2)-β-D-glucopyranosyl-(1→2)]-β-D-glucopyranoside [Compound 3]", "values": [{"measurement": "Antitrypanosomal activity IC50", "setting": "[1]; 72 h", "result": 2.75, "unit": "mg/L"}, {"measurement": "Antitrypanosomal activity IC90", "setting": "[1]; 72 h", "result": 3.53, "unit": "mg/L"}, {"measurement": "THP1 cell toxicity IC50", "setting": "THP1 cells", "result": ">10", "unit": "mg/L"}]}
